Measurements from ChEMBL document CHEMBL4513216, “Probing the Open Global Health Chemical Diversity Library for Multistage-Active Starting Points for Next-Generation Antimalarials” (ACS Infect Dis, 2020).

Assay: Toxicity liver stage against HepG2, at 10uM
Type: cell-based
Parameters: test concentration 10 uM, cell line HepG2-A16-CD81EGFP
Details: human, HepG2-A16-CD81EGFP cells; read-out: INHIBITION
Outline: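 Uninfected HepG2-A16-CD81EGFP cells, 3 × 10^3 per well, 1536-well, plated on prespotted compound at 10 μM final, parasite-free screening media added to match infected plates; puromycin 10 μM positive, DMSO 0.5% negative; run in parallel with 48 h PbLuc assay at 37 °C, 5% CO2; viability by CellTiter-Glo luminescence, normalized to controls.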

| SMILES | cytotoxicity at 10 µM [%] |
| --- | --- |
| CCn1ccc(NC(=O)CCc2c(C)nn(C)c2C)n1 | 4.01 |
| CN1CCCC(Cc2cc(N(C)C)ncn2)C1 (stereo unspecified) | 11.1 |
| Cc1nn(C)cc1-c1cc(C(=O)N2CCc3ncc(Cl)cc3C2)no1 | 1.18 |
| CN(C)C(=O)CN1CCCCC1c1nc(N)ncc1-c1ccc(Cl)cc1 (stereo unspecified) | -14.9 |
| CCCNC(=O)c1cncc(CC2CCCN(C)C2)c1 (stereo unspecified) | -16 |
| O=C(NCCO)C1(Cc2cc(-c3ccc(F)cc3F)no2)CCOCC1 | 0.333 |
| Cc1ccc(S(=O)(=O)N2C[C@H]3C[C@H](NC(=O)c4ccn(C)n4)[C@H]3C2)cc1 | -1.11 |
| CNc1cncc(C2CCCN2Cc2ccccc2OCC(=O)O)n1 (stereo unspecified) | -0.105 |
| O=C(Cc1cccc(F)c1F)NS(=O)(=O)c1ccc(Cl)cn1 | 0.545 |
| CNc1nc(CS(=O)(=O)c2ccccc2)cs1 | 13 |
| COc1cc(OC)cc(-c2noc(CN)n2)c1 | 20.6 |
| O=C(CN1CCCNC1=O)N(Cc1ccccc1)CC(F)F | 5.9 |
| Cc1cnn(CCNCc2cc(C)no2)c1 | 8.77 |
| CC1CN(S(=O)(=O)c2cc(S(C)(=O)=O)ccc2Br)c2cccnc2O1 (stereo unspecified) | -0.346 |
| CC(CC(=O)Nc1ncn(CC(=O)NCc2ccccc2)n1)C1CC1 (stereo unspecified) | 7.12 |
| Cc1cccc(NC(=O)CN(C)C(=O)c2scnc2C)n1 | -3.79 |
| CCN(CCC(F)(F)F)S(=O)(=O)c1cccc(F)c1C#N | -3.77 |
| CC(C)(C)c1ncc(CNc2ccn(CCc3ccncc3)n2)s1 | 26.1 |
| Cc1nc(NC(=O)NCc2nc3cccc(C)c3n2C)oc1C | -6.71 |
| CN(Cc1ccccc1)CC(C)(C)NC(=O)c1ccon1 | 13 |
| CCN1CCN(c2ccc(C(=O)NCCn3ccnc3)cc2F)CC1 | 10.8 |
| CCOCCN1CCN(Cc2nc(C3CC3)no2)CC1CC (stereo unspecified) | -5.75 |
| CNC(=O)[C@@]12CCO[C@@H]1CCN(S(=O)(=O)c1cccc(C)c1)C2 | -1.8 |

| SMILES | cytotoxicity at 10 µM [%] |
| --- | --- |
| CCn1c(C2CCN(C(=O)COCC(F)(F)C(F)F)CC2)n[nH]c1=O | -55 |
| CC(C)[C@]1(O)CN(C(=O)C2(Cn3cccn3)CC2)C[C@H]1C | 1.79 |
| Cn1cc(CN2CCCC(CCc3ccc(F)c(F)c3)C2)cn1 (stereo unspecified) | -6.6 |
| Nc1nc2c(c(NCc3cnc4c(c3)CCC4)n1)CCNC2 | 1.98 |
| Cc1ccc(-c2nnc(CCC(=O)NCc3cn(C)nc3C)o2)s1 | -1.31 |
| CCOCCC(=O)N(C)Cc1noc(C(C)C)n1 | 6.13 |
| CNS(=O)(=O)Cc1ccc(CNC(=O)c2ccccn2)cc1 | -0.945 |
| Cc1oc(C(=O)O)cc1S(=O)(=O)Nc1cc(Br)ccc1Cl | 0.386 |
| Cc1noc(Cl)c1CCC(=O)N1CCN(CC(C)(C)O)CC1 | 1.61 |
| Cc1nc(C)c(C(=O)NCCNc2ncccn2)s1 | -3.65 |
| O=C(c1csc(-c2ccccn2)n1)N1CCCC1Cn1cccn1 (stereo unspecified) | -3.69 |
| c1ccc(-c2nc(CNC3CCc4ncnn4C3)cs2)cc1 (stereo unspecified) | -6.19 |
| Cc1c[nH]cc1C(=O)N1CCN(CCc2cccs2)CC1 | -6.8 |
| Cc1cc(C)c(CNC(=O)NCC2CCCO2)c(=O)[nH]1 (stereo unspecified) | -3.76 |
| Cc1ccc(C)c(OC2CCN(C(=O)c3ccc(O)nc3)CC2)c1 | 3.23 |
| CN1CCN(C2CCN(CC(=O)NCC(F)(F)F)CC2)C1=O | -9.78 |
| CN(C)CC1CN(c2cnc3ccccc3n2)CCO1 (stereo unspecified) | -9.93 |
| CN(Cc1ccc(F)cc1)C(=O)NCc1nnc2n1CCCCC2 | -10.1 |
| Cc1ccc(C(N)c2cccc(S(C)(=O)=O)c2)cc1 (stereo unspecified) | 3.18 |
| CCN(Cc1nc2c(cnn2C)c(=O)[nH]1)c1ccc(OC)c(OC)c1 | 2.31 |
| Cc1nn(C)c(N2CCOCC2)c1CNCc1ccnc(N(C)C)c1 | 1.97 |
| O=C(NC[C@]12COC[C@H]1CN(C1CCOCC1)C2)c1ccco1 | -3.99 |
| CCc1c(C)[nH]c2cc(C3CCN(Cc4ccncc4C)C3)nn2c1=O (stereo unspecified) | -14.1 |
